Ends that are not written are not given here.
Legend:
[1] = test system: FGF receptors; details: cited from earlier work
[2] = test system: ERK1/2 pathway in lymphatic endothelial cells (LECs); assay: ERK1/2 phosphorylation in lymphatic endothelial cells; type: cell-based, human; details: growth factor 100 ng/ml, 10 min, 37°C, 1% DMSO, heparin 10 U/ml
In short: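 Human dermal lymphatic microvascular endothelial cells were cultured overnight in EBM2 with 2% FBS, then starved 18 h in EBM2 with 0.2% BSA. They were stimulated with VEGF-A, VEGF-C or FGF-1, with or without test peptide or scrambled peptide (30 μg/ml). Lysates were immunoblotted for total and phospho-ERK1/2 using infrared-dye secondaries, and the phospho/total intensity ratio was taken. Two experiments were run; ANOVA with Tukey.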

[3] = molecular target: T1, VEGFR-3 (Mus musculus, UniProt P35917); assay: competition assay, binding of phage PCAIWF to immobilized VEGFR-3
T1 sequence (P35917 25-770): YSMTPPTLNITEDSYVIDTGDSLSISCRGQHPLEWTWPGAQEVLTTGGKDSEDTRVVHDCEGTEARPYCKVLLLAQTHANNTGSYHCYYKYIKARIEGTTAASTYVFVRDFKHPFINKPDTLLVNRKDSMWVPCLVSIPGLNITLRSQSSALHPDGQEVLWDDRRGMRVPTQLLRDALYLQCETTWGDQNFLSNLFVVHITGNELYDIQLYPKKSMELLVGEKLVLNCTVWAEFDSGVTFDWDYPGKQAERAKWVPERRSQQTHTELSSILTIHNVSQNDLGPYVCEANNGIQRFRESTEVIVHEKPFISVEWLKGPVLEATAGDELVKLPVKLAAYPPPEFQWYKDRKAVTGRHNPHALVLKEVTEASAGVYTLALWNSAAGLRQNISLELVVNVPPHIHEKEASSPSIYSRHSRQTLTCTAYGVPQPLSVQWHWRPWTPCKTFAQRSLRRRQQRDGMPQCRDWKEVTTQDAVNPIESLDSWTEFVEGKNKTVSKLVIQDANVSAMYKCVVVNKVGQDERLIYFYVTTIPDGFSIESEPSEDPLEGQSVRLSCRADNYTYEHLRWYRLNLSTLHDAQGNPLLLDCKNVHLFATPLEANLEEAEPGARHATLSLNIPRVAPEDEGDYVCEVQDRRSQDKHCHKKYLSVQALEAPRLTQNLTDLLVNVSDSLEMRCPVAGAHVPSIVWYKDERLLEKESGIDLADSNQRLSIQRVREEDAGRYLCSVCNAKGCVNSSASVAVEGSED

[4] = test system: human VEGFR-3; assay: phage binding assay, immobilized human VEGFR-3; details: 10^8 TU in 50 μl PBS, 2 hours, room temperature; control insertless phage Fd; colony count or phage-FLISA; triplicate plating
[5] = test system: mouse VEGFR-3; assay: phage binding assay, immobilized mouse VEGFR-3; details: 10^8 TU in 50 μl PBS, 2 hours, room temperature; control insertless phage Fd; colony count or phage-FLISA; triplicate plating
[6] = molecular target: T2, human VEGFR-3 extracellular domain (Fc fusion) (human, UniProt P35916 25-775); assay: phage binding assay
T2 sequence: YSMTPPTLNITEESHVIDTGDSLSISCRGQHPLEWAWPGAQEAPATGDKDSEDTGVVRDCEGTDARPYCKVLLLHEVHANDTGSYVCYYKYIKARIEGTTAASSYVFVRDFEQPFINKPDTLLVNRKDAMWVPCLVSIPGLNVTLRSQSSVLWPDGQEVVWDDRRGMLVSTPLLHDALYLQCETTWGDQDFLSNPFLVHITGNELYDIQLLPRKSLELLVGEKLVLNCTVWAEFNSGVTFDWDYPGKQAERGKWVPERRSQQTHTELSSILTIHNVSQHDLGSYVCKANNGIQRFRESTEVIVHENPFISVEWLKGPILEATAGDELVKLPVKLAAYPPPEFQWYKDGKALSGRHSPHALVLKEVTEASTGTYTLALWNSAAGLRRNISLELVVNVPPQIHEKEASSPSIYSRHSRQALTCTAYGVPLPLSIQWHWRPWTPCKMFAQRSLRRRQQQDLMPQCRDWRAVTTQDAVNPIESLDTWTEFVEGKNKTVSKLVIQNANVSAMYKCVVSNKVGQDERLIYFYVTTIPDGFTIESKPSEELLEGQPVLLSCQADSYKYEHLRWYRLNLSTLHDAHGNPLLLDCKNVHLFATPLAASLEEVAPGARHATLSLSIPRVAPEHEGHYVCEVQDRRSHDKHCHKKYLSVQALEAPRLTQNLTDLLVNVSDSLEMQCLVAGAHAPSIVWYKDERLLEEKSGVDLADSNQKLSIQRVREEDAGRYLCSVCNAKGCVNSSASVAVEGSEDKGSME

[7] = molecular target: T3, recombinant mouse VEGFR-3/Fc (mouse, UniProt P35917 25-770); assay: phage binding assay
T3 sequence: T1 sequence (P35917 25-770)

[8] = molecular target: T4, recombinant IgD2 domain of human VEGFR-3 (human, UniProt P35916 136-229); assay: ELISA
T4 sequence: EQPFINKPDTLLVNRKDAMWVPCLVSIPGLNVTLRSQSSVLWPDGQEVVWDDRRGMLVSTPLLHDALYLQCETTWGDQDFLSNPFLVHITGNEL

[9] = molecular target: T5, recombinant IgD2-3 domains of human VEGFR-3 (human, UniProt P35916 136-332); assay: ELISA
T5 sequence: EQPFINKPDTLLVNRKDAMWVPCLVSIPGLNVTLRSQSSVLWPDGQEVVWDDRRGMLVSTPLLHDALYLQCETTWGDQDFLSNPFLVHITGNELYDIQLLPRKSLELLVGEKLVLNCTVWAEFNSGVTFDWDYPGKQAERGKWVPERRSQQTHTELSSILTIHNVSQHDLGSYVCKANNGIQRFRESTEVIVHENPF

[10] = molecular target: human VEGFR-1 extracellular domain (Fc fusion) (human, UniProt P17948 27-758); assay: ELISA
Sequence of human VEGFR-1 extracellular domain (Fc fusion) (P17948 27-758): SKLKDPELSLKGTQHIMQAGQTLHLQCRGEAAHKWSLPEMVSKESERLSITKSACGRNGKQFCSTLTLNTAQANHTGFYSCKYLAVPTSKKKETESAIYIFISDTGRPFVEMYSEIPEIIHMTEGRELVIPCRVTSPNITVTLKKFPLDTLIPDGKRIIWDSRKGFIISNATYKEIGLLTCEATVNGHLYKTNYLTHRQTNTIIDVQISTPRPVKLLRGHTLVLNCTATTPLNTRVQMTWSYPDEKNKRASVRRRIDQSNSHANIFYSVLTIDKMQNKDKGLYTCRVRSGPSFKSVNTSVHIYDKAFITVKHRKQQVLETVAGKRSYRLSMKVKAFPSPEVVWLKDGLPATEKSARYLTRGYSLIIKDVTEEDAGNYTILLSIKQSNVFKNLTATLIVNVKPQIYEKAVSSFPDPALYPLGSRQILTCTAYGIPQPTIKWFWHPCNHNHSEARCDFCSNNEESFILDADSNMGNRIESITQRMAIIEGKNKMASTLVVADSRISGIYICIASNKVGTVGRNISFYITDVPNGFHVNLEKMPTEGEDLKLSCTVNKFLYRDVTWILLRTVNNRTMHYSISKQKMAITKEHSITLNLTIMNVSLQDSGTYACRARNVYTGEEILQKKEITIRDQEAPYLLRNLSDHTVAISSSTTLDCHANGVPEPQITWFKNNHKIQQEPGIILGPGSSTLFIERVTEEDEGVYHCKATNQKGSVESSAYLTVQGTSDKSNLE

[11] = molecular target: human VEGFR-2 extracellular domain (Fc fusion) (human, UniProt P35968 20-764); assay: ELISA
Sequence of human VEGFR-2 extracellular domain (Fc fusion) (P35968 20-764): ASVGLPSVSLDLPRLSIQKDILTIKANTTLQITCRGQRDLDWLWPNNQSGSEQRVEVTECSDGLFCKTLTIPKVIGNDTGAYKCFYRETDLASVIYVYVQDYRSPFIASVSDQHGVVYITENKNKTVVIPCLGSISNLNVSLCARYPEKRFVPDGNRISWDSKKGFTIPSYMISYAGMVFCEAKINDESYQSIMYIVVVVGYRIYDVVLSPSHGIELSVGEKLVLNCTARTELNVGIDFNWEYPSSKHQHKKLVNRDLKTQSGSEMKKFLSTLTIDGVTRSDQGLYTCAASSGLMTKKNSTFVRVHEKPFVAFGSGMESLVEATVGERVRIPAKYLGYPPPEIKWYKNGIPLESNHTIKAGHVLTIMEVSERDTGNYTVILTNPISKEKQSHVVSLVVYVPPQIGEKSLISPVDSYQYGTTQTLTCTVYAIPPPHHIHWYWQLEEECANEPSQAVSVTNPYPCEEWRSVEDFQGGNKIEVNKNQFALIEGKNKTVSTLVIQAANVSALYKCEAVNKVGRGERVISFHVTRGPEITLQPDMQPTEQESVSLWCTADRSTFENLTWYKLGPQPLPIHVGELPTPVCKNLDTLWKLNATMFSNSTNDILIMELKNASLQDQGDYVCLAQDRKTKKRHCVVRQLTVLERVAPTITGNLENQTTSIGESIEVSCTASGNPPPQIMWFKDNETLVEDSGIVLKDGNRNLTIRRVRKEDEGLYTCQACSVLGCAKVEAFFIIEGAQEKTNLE

[12] = molecular target: T2, human VEGFR-3 extracellular domain (Fc …); assay: ELISA
[13] = test system: human VEGFR-1; assay: FLISA binding assay, NRP-2 to VEGFR-1; details: rat NRP-2, FLISA
In short: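 Human VEGFR-1 extracellular domain coated at 200 ng per well in PBS overnight at 4°C, then blocked with Odyssey blocking buffer. Wells incubated with NRP-1 or NRP-2 in PBS with 10% (v/v) DMSO and 10% blocking buffer, with or without peptide (100 μg/ml). Bound NRP detected with goat anti-NRP-1 or anti-NRP-2 serum (1:100), then IRDye 680LT anti-goat, by infrared scanning. Duplicate wells; ANOVA with Tukey.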

For `COc1c(C)c(C(=O)c2ccc(N)c(C(=O)[O-])c2)n2ccccc12.[Na+]` [SSR128129E], the “effect on FGF receptors” value [1] is given as “binds to and prevents the activation of all four FGF receptors” and the “interaction with ligand-binding domain of the FGF receptors” value [1] is given as “does not interact with the ligand-binding domain of the receptors”.

In the case of “FGF-1: fibroblast growth factor, recombinant human ligand”, the “phosphorylation of ERK1/2 upon growth factor stimulation” value [2] is reported as “phosphorylation of ERK1/2 increases”.

For PSAIWF [PSAIWF], the IC50 [3] was roughly 278 µM.

In the case of WVCSGG [phage WVCSGG], the “phage binding to human VEGFR-3” value [4] is reported as “both phages bound to mouse and human VEGFR-3” and the “phage binding to mouse VEGFR-3” value [5] is reported as “both phages bound to mouse and human VEGFR-3”.

PCAIWF [phage PCAIWF]: binds [6]; binds [7]; binds [8]. PCAIWF [phage PCAIWF]: binds [9].

PSAIWF [synthetic peptide PSAIWF]: binds [10]; binds [11]; binds [12].

PCAIWF [synthetic peptide PCAIWF]: binds [8]; binds [9]; binds [12].

WVCSGG [synthetic peptide WVCSGG]: binds [8]; binds [9].

WVCSGG [phage WVCSGG]: binds [6]; binds [7].

B1: NRP-2: neuropilin, co-receptor for VEGF; rat NRP-2 (protein)
chain: QQDPPCGGRLNSKDAGYITSPGYPQDYPSHQNCEWVVYAPEPNQKIVLNFNPHFEIEKHDCKYDFIEIRDGDSESADLLGKHCGNIAPPTIISSGSVLYIKFTSDYARQGAGFSLRYEIFKTGSEDCSKNFTSPNGTIESPGFPEKYPHNLDCTFTILAKPRMEIILQFLTFDLEHDPLQVGEGDCKYDWLDIWDGIPHVGPLIGKYCGTKTPSKLRSSTGILSLTFHTDMAVAKDGFSARYYLVHQEPPENFQCNAPLGMESGRIANEQISASSTFSDGRWTPQQSRLHGDDNGWTPNVDSNKEYLQVDLRFLTMLTAIATQGAISRETQKGYYVKSYKLEVSTNGEDWMVYRHGKNHKVFQANNDATELVLNKLHTPLLTRFIRIRPQTWHLGIALRLELFGCRVTDAPCSNMLGMLSGLIADTQISASSTREYLWSPSAARLVSSRSGWFPRNPQAQPGEEWLQVDLGTPKTVKGVIIQGARGGDSITAMEARAFVRKFKVSYSLNGKDWEYIQDPRTQQPKLFEGNMHYDTPDIRRFEPVPAQYVRVYPERWSPAGIGMRLEVLGCDWTDSKPTVETLGPTVKSEETTTPYPMDEDATECGENCSFEDDKDLQLPSGFNCNFDFPEETCGWMYDRAKWLQSTWISSANPNDRTFPDDKNFLKLQSDGGREGQFGRLISPPVHLPRSPVCMEFQYQAMGGHGVALQVVREARQESKLLWVIREDQGSEWKHGRIILPSYDMEYQIVFEGVIGKGRSGEISIDDIRISTDVPLENCMEPISAFAVDIPEIHGGEGYEDEIDDDYEGDWNNSSSTSGAGSPSSGKEKSWLYTLDP
With B1 the “NRP-2 binding to VEGFR-1” value [13] was “strong interaction”.

From publication PMC5091360 (Science Advances, 2016)
